Runt-CBFb FRET – blocks binding of human RUNX1 Runt domain to CBFb; Cerulean-Runt/Venus-CBFb FRET ratio 530/480, 1 h; inhibition, % at 20 µM; 0.46% of 220,000 active; AID 1496;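 active = inhibition over about 50% at 20 µM in the single-dose screen, limit read from the data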
Target sequence (Q01196 whole entry, looked up, the tested form may be a part): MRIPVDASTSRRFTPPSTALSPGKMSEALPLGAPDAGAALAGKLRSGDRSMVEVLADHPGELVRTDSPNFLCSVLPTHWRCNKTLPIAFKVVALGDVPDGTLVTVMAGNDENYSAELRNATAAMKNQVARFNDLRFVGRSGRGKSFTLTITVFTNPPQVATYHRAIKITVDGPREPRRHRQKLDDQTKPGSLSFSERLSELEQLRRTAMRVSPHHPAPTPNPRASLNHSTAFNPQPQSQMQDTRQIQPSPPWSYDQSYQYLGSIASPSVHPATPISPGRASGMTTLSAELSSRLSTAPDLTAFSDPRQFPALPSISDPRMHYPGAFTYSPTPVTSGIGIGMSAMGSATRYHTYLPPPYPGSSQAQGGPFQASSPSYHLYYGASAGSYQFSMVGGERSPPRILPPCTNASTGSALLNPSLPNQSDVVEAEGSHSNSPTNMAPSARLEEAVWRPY
Target sequence (Q13951 whole entry, looked up, the tested form may be a part): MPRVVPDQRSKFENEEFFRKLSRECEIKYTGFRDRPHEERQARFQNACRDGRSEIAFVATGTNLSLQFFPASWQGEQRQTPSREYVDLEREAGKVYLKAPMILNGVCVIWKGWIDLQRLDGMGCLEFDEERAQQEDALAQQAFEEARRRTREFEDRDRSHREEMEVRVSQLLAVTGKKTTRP
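Assay system: Cerulean-tagged RUNX1 Runt domain (FRET donor) fusion protein / Amount: 100 nM each of Venus-CBFb and Cerulean-Runt domain / Medium: Tris buffer pH 7.5 with salts and BSA / Also added: Venus-CBFb 100 nM / Schedule: 1 h complex formation plus 1 h compound treatment, room temperature / Signal: FRET fluorescence / Read-out: loss of energy transfer signal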
RanGTP-Imp inh – disruptors of Ran-importin-beta complex formation – biochemical, FRET, CFP-Ran, YFP-importin-beta, homogeneous, primary screen | cell-free CFP-Ran/YFP-importin-beta FRET ratio | inhibition, % (concentration not given with the values) | 1.1% of 300,000 active | AID 2216;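 active = more than half of the replicate wells show a fall in the fluorescence ratio signal beyond about 16%, limit read from the data, passing the limit was not always enough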
CaV13 FRET inh – Primary screen for inhibitors of IQ motif and Ca2+-dependent inactivation inhibitor domain binding in CACNA1D, Förster resonance energy transfer in living cells, …. inhibition, % at 12.3 µM. HEK cells, CFP/YFP FRET ICDI-IQ, plate reader, 10 min; percent FRET-ratio fall versus neutral wells. 0.098% of 340,000 active. AID 743397;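 active = mean replicate inhibition of at least 30% and at least 1% of replicates passing that level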
Runt-SMMHC FRET – blocks binding of human RUNX1 Runt domain to CBFb-SMMHC; Q01196+Q13951; Cerulean-Runt/Venus-CBFb-SMMHC FRET ratio 530/480, 1 h; inhibition, % at 20 µM; 0.74% of 220,000 active;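 active = mean inhibition across duplicate retests at 20 µM reaching about 50%, limit read from the data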;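 note: inhibitors lower the FRET ratio by blocking Runt binding to CBFb-SMMHC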
Each line names hits and unclear results; the compound was inactive in the other large screens. Compounds with a hit are over-represented: about 1.2% of the library has one in this group of screens.

N=c1c(C(=O)NCCc2ccccc2)cc2c(=O)n3ccccc3nc2n1CCCN1CCOCC1	RanGTP-Imp inh 175 (no result: Runt-CBFb FRET, Runt-SMMHC FRET)
Cc1ccc(Cl)cc1NC(=S)N1CCC(c2ccccc2)C1 (centres undefined)	none
CNS(=O)(=O)c1cc(NC(=O)CCNC(=O)c2ccco2)ccc1C	none (no result: Runt-CBFb FRET, Runt-SMMHC FRET)
CC(=O)Nc1ccc(-c2ccnc3c2CC(C(=O)Nc2ccccc2)O3)cc1 (centres undefined)	none (no result: Runt-CBFb FRET, RanGTP-Imp inh, Runt-SMMHC FRET)
Cc1c(C(=O)NCc2ccc(Cl)c(Cl)c2)sc(=O)n1Cc1cccc(F)c1	CaV13 FRET inh 39 (no result: Runt-CBFb FRET, RanGTP-Imp inh, Runt-SMMHC FRET)
CN(C)Cc1c(O)ccc2ccccc12	none
Cc1ccc2nc(NCCO)nc(-c3ccccc3)c2c1	RanGTP-Imp inh 29.5
N#CC1=C(N)Oc2cc(N)ccc2C1c1cccc(Br)c1 (centres undefined)	RanGTP-Imp inh 54.9 (no result: Runt-CBFb FRET, Runt-SMMHC FRET)
Cc1cc2c(c(=O)n1CCN(C)C)C(c1ccc(Cl)cc1)C(C#N)=C(N)O2 (centres undefined)	none
COCC(=O)N1CCCN(c2nc3c(C)cccc3cc2C#N)CC1	RanGTP-Imp inh 57.4
CCOc1ccc2[nH]c3ncccc3c(=O)c2c1	RanGTP-Imp inh 34.3 (no result: Runt-CBFb FRET, Runt-SMMHC FRET)
Cc1[nH]nc2c1C(C1CC=CCC1)C(C#N)=C(N)O2 (centres undefined)	none (no result: RanGTP-Imp inh)
Cc1ccc2[nH]c3ccccc3c(=O)c2c1	RanGTP-Imp inh 114, CaV13 FRET inh 34 (no result: Runt-CBFb FRET, Runt-SMMHC FRET)
Cc1cccc(N2CCN(C(=O)c3c(-c4ccccc4)noc3C)CC2)c1C	none (no result: Runt-CBFb FRET, Runt-SMMHC FRET)
CC(=O)c1sc2nc(C)cc(C)c2c1N	Runt-SMMHC FRET 77.9
COc1cccc(CN(CC(=O)NC2CCCC2)C(=O)Cn2nnc(-c3cccs3)n2)c1	none
N=c1c(C(=O)NCCN2CCOCC2)cc2c(=O)n3ccccc3nc2n1CCc1ccccc1	RanGTP-Imp inh 156 (no result: Runt-CBFb FRET, Runt-SMMHC FRET)
Cc1[nH]c2ccccc2c1CC(=O)Nc1ccc(Nc2ccccc2)cc1	none (no result: Runt-CBFb FRET, RanGTP-Imp inh, Runt-SMMHC FRET)
CCCNC(=O)c1c(N)n(-c2ccc3c(c2)OCO3)c2nc3ccccc3nc12	none
C=CCOc1ccc(C2C3=C(CCCC3=O)N(CC(=O)O)C3=C2C(=O)CCC3)cc1OCC	none (no result: Runt-CBFb FRET, Runt-SMMHC FRET)
CCCCCNC(=O)C(C#N)c1nc2ccccc2nc1N1CCCC1 (centres undefined)	RanGTP-Imp inh 20 (no result: CaV13 FRET inh)
C=CCOc1c(Br)cc(C2C3=C(CCCC3=O)N(C)C3=C2C(=O)CCC3)cc1OCC	Runt-CBFb FRET 95.6, RanGTP-Imp inh 101.4 (no result: Runt-SMMHC FRET)
CC(C)C(NC(=O)c1cccs1)C(=O)NC1CCCCC1 (centres undefined)	none (no result: Runt-CBFb FRET, Runt-SMMHC FRET)
Cc1c(Br)c([N+](=O)[O-])nn1CCCC(=O)Nc1sc2c(c1C(N)=O)CCC(C)C2 (centres undefined)	none
CC(=O)Nc1ccc2ccccc2c1	none (no result: CaV13 FRET inh)
Nc1ccc2[nH]ncc2c1	RanGTP-Imp inh inconclusive, Runt-SMMHC FRET 57
Cc1c(CN2CCc3c([nH]c4ccccc34)C2CC(C)C)cnn1C (centres undefined)	RanGTP-Imp inh 35
N#C/C(=C\c1ccc(N2CCOCC2)o1)C(=O)NCC1CCCO1 (centres undefined)	none
CCN(CC)c1ccc(/C=C(\C#N)C(=O)NCc2ccccc2)cc1	Runt-CBFb FRET 79, RanGTP-Imp inh 109, Runt-SMMHC FRET 59 (no result: CaV13 FRET inh)
O=c1c2ccccc2[nH]c2ccc(O)cc12	RanGTP-Imp inh 166 (no result: Runt-CBFb FRET, Runt-SMMHC FRET)
Cc1[nH]nc2c1C(c1ccc3c(c1)OCO3)C(C#N)=C(N)O2 (centres undefined)	none
COc1cc(C2Nc3ccccc3NC3=C2C(=O)CC(c2ccc(OC)c(OC)c2)C3)ccc1O (centres undefined)	Runt-SMMHC FRET 56
O=C(Nc1nc2ccccc2s1)c1cc2c(s1)-c1ccccc1OC2	RanGTP-Imp inh 36.8, Runt-SMMHC FRET 58.6
Cc1ccc(C2C(C#N)=C(N)Oc3cc(N)ccc32)cc1 (centres undefined)	RanGTP-Imp inh 90.0 (no result: Runt-CBFb FRET, Runt-SMMHC FRET)
N#Cc1ccccc1OCCN1C(=O)c2ccccc2C1=O	none
Cc1cc(C)c2cc(C#N)c(N3CCCN(C(=S)NCCCN(C)C)CC3)nc2c1	RanGTP-Imp inh 35.0 (no result: Runt-CBFb FRET, Runt-SMMHC FRET)
Nc1ccc2ccc(N)cc2c1	none (no result: Runt-CBFb FRET, RanGTP-Imp inh, Runt-SMMHC FRET)
COc1cccc2oc3cc(C#CC4(O)CCCCC4)ccc3c(=O)c12	none (no result: Runt-CBFb FRET, Runt-SMMHC FRET)
CC(C)CC1c2[nH]c3ccccc3c2CCN1C(=O)c1cnccn1 (centres undefined)	none
O=C1C2CCCCC2C(=O)N1c1ccc(S(=O)(=O)Nc2ncccn2)cc1 (centres undefined)	none (no result: Runt-CBFb FRET, CaV13 FRET inh, Runt-SMMHC FRET)
CCOc1ccc2[nH]c(C)c(CN3CCOCC3)c(=O)c2c1	none
N=c1c(C(=O)NCc2ccc(F)cc2)cc2c(=O)n3ccccc3nc2n1CCCN1CCOCC1	Runt-SMMHC FRET 65 (no result: RanGTP-Imp inh, CaV13 FRET inh)
CC(Oc1ccc(C(C)(C)C)cc1)C(=O)NCC(c1ccco1)N1CCCC1 (centres undefined)	none (no result: Runt-CBFb FRET, RanGTP-Imp inh, Runt-SMMHC FRET)
CSCCC(c1nc2ccccc2[nH]1)n1c(/C=C/c2ccc(Cl)cc2)nc2ccccc21 (centres undefined)	none (no result: Runt-CBFb FRET, RanGTP-Imp inh, Runt-SMMHC FRET)
N#CC1=C(N)N(c2ccccc2C#N)C2=C(C(=O)CCC2)C1c1ccsc1 (centres undefined)	RanGTP-Imp inh 30
O=C(Nc1cccc(Cl)c1)c1cc2c(=O)n3ccccc3nc2s1	RanGTP-Imp inh 91 (no result: Runt-CBFb FRET, Runt-SMMHC FRET)
O=C(CCCCl)Oc1ccc2cc(-c3ccc4ccccc4n3)c(=O)oc2c1	RanGTP-Imp inh 102, Runt-SMMHC FRET 86
COc1ccc(Br)c(Cn2c(C)c(C(=O)NCc3ccc4c(c3)OCCO4)sc2=O)c1	CaV13 FRET inh 47 (no result: Runt-CBFb FRET, RanGTP-Imp inh, Runt-SMMHC FRET)
